# Assay results: ChEMBL document CHEMBL1132278, “Discovery of novel antitumor sulfonamides targeting G1 phase of the cell cycle” (J Med Chem, 1999)
# What was measured:
# Format in all cases: functional, cell-based
# KB = test: Antiproliferative activity against KB human nasopharynx carcinoma in vitro
# Summary of the method: (§1)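 RPMI1640 with 10% FBS; seeded at 2.5×10³ cells/well for KB and colon 38, 1.25×10³ cells/well for P388; preincubated 24 h at 37 °C, 5% CO2. DMSO stocks were diluted 3-fold serially in medium, with 200 μg/mL the top dilution. Exposure was continuous for 3 days, then MTT for 1–2 h. Formazan was read in DMSO at 540/660 nm, and IC50 was taken by least squares.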
# P388 = test: Antiproliferative activity against P388 murine leukemia in vitro; conditions: Mus musculus; summary of the method: as §1
# MC-38 = test: In vitro antiproliferative activity against colon 38 murine adenocarcinoma; conditions: Mus musculus; summary of the method: as §1
SMILES,IC50 (KB) [µg/mL],IC50 (P388) [µg/mL],IC50 (MC-38) [µg/mL]
N#Cc1ccccc1S(=O)(=O)Nc1cccc2c(C#N)c[nH]c12,61,14,2.8
CS(=O)(=O)Nc1cccc(S(=O)(=O)Nc2cccc3c(Cl)c[nH]c23)c1,26,4.8,1.5
COc1ccc(S(=O)(=O)Nc2cccc3c(C#N)c[nH]c23)cc1,1.4,0.17,0.17
CS(=O)(=O)Nc1ccccc1S(=O)(=O)Nc1cccc2c(Cl)c[nH]c12,18,18,45
N#Cc1cccc(S(=O)(=O)Nc2cccc3c(C#N)c[nH]c23)c1,8.2,0.2,0.09
O=C(O)c1ccc(S(=O)(=O)Nc2cccc3c(Cl)c[nH]c23)cc1,> 100,> 100,> 100
NC(=O)c1ccc(S(=O)(=O)Nc2cccc3c(Cl)c[nH]c23)cc1,21,0.87,0.19
CS(=O)(=O)Nc1ccc(S(=O)(=O)Nc2cccc3c(C#N)c[nH]c23)cc1,15,3.5,1.2
CS(=O)(=O)Nc1ccc(S(=O)(=O)Nc2cccc3c(Cl)c[nH]c23)cc1,12,1.6,0.26
NS(=O)(=O)Cc1ccc(S(=O)(=O)Nc2cccc3c(Cl)c[nH]c23)cc1,13,0.15,0.12
Cc1ccc(S(=O)(=O)Nc2cccc3cc[nH]c23)cc1,2.2,4.3,2.4
COc1ccc(S(=O)(=O)Nc2cccc3c(Cl)c[nH]c23)cc1,0.55,0.76,0.2
Nc1ccc(S(=O)(=O)Nc2cccc3cc[nH]c23)cc1,36,14,6.1
Nc1ccc(S(=O)(=O)Nc2cccc3c(Cl)c[nH]c23)cc1,10,0.81,0.23
N#Cc1ccc(S(=O)(=O)Nc2cccc3c(Cl)c[nH]c23)cc1,11,1.4,0.13
COc1ccc(S(=O)(=O)Nc2cccc3cc[nH]c23)cc1,0.67,1.1,1.5
O=S(=O)(Nc1cccc2cc[nH]c12)c1ccc(Cl)cc1,6,6,7
CNS(=O)(=O)c1ccc(S(=O)(=O)Nc2cccc3c(Cl)c[nH]c23)cc1,15,0.9,0.24
N#Cc1ccc(S(=O)(=O)Nc2cccc3cc[nH]c23)cc1,8.5,4.2,1.8
N#Cc1c[nH]c2c(NS(=O)(=O)c3ccc(C(N)=O)cc3)cccc12,15,2.5,0.68
N#Cc1ccc(S(=O)(=O)Nc2cccc3c(C#N)c[nH]c23)cc1,33,0.53,0.12
N#Cc1c[nH]c2c(NS(=O)(=O)c3ccc(C(=O)O)cc3)cccc12,> 100,> 100,> 100
N#Cc1c[nH]c2c(NS(=O)(=O)c3ccc(N)cc3)cccc12,4.4,0.72,0.28
COc1ccc(S(=O)(=O)Nc2cccnc2Nc2ccc(O)cc2)cc1 [ABT-751],,0.32,
NS(=O)(=O)c1ccc(S(=O)(=O)Nc2cccc3c(Cl)c[nH]c23)cc1 [INDISULAM],4.4,0.45,0.1
